# Screening results deposited in PubChem BioAssay by Sanford-Burnham Center for Chemical Genomics.
# mIAP activ = mouse IAP activation; hit rate 0.24% among 330,000; muIAP, CDP-Star luminescence, 30 min; active compounds read high; 1 = vehicle-only enzyme signal, 0 = enzyme-free wells; activation factor at 10 µM;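 active = activation factor of at least 2 at 20 µM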
#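 Assay system: mouse IAP enzyme / Compound: DMSO-dissolved test compounds / Timing: 30 min, room temperature / Measured by: luminescence from enzymatic CDP-Star hydrolysis / Control set: DMSO-only wells, enzyme-free buffer wells as negative control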
# bIAP activator = increases bovine intestinal alkaline phosphatase activity; hit rate 0.17% among 200,000; purified bovine IAP, CDP-star luminescence, 30 min; active compounds read high; fold of DMSO-control signal, blank-subtracted; activation factor at 20 µM;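 active = activation factor of 2 or more at 20 µM, a signal rise over negative controls twice the positive control's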
# mIAP block = mouse IAP inhibition; purified mouse IAP, CDP-Star luminescence, 30 min; inhibition, % at 10 µM; hit rate 0.2% among 330,000; AID 2806;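 active = inhibition of at least 40% at 10 µM in the primary screen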
# hIAP block = blocks human intestinal alkaline phosphatase; purified IAP, CDP-Star luminescence, 30 min; inhibition, % at 10 µM; hit rate 0.12% among 330,000; P09923;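 active = inhibition reaching a set limit with compound at 10 µM in the primary screen, cut at about 35% in these data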
# Target sequence (P09923 whole entry, looked up): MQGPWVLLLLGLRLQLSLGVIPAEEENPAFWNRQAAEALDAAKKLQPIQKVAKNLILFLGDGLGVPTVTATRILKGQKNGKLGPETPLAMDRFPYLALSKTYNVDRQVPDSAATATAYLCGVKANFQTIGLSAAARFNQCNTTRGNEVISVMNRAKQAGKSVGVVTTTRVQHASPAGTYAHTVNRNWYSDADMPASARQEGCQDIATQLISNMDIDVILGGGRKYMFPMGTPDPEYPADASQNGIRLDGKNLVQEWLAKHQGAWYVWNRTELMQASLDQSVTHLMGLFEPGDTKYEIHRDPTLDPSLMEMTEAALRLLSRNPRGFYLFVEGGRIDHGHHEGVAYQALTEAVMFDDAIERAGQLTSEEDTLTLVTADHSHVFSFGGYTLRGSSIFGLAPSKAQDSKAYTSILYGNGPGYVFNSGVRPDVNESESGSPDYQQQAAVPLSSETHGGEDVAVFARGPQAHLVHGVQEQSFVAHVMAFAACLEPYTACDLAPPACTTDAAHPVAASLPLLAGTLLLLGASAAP
# hIAP act = human IAP activation | P09923 | hit rate 0.16% among 330,000 | activation factor at 10 µM | purified human IAP, CDP-Star luminescence, 30 min; active compounds read high; 1 = vehicle-only enzyme, 0 = enzyme-free background;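 active = activation factor of the enzyme at least 2-fold when tested at 20 µM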
# bIAP inhibitor = blocks bovine intestinal alkaline phosphatase activity. purified bovine IAP, CDP-star luminescence, 30 min. inhibition, % at 20 µM. 190,000 tested, under 10 active;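 active = over 50% inhibition of intestinal alkaline phosphatase at 20 µM in the single-dose screen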
#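 System: Purified bovine intestinal alkaline phosphatase (IAP) enzyme | Input: IAP diluted 1/65,000,000 in the well | Also added: CDP-star chemiluminescent phosphatase substrate, 30 µM final | Dosing: 20 µM single dose | Times: Enzyme reaction for 30 min at room temperature | Detection: Luminescence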
# hIAP act confirm = human IAP activation confirmation | activation (%Activity, negative = activation), % at 8.3 µM | shares compounds with hIAP act | hit rate 10% among 880 | purified IAP, CDP-Star luminescence, 30 min; active compounds read low;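 active = at least twofold enzyme activation in any of six single-dose repeats, which the averaged readout prints as negative percent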
# mIAP inh confirm = mouse IAP inhibition confirmation; hit rate 4.7% among 11,000; shares compounds with mIAP block; purified mouse IAP, CDP-Star luminescence, 30 min; inhibition, % at 10 µM;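 active = inhibition of at least 40% at 10 µM in either of the two replicates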
# A number is an active result; . = inactive; / = no result shown. The list is not random: actives were taken first. Their share in the collection is about 0.72%.
SMILES,mIAP activ,bIAP activator,mIAP block,hIAP block,hIAP act,bIAP inhibitor,hIAP act confirm,others
COc1cc(/C=C/C(=O)c2ccc(C)c([N+](=O)[O-])c2)cc(OC)c1O,.,.,.,46.6,.,.,.,
Nc1ccc(O)c2ccccc12,.,/,.,.,.,/,/,
Cn1cc(CN2CCC(C(=O)Nc3cccc(-c4cccc(F)c4)c3)CC2)cn1,2.3,/,.,.,2.54,/,.,mIAP inh confirm=.
O=C(/C=C/c1ccc(O)c(O)c1)NC(=O)c1ccccc1O,.,/,48.1,56.8,.,/,.,mIAP inh confirm=59.3
O=C(NN1C(=O)CSC1=S)C(=O)NN1C(=O)CSC1=S,.,.,88.9,.,2.45,.,.,mIAP inh confirm=91.8
On1onc2c3cc(-c4ccccc4)nc3ccc21,.,.,.,36.6,.,.,.,
CNc1nnc(-c2cc3ccccc3oc2=O)s1,.,.,57.8,73.3,.,/,.,mIAP inh confirm=66.4
COC1=C/C(=C/c2c(N)n3c(nc2=O)sc2cc(S(C)(=O)=O)ccc23)C=CC1=O,.,/,.,.,.,/,/,
Cc1ccc(NC(=O)CSc2nnc(Cc3ccccc3)c(=O)[nH]2)c(C)c1,.,/,.,.,.,/,/,
O=C(NCCCN1CCOCC1)C(=O)N/N=C/c1ccccc1O,.,/,.,.,2,/,.,
CCc1nn(CC(=O)NC(C)CCc2ccccc2)c(=O)c2cc3cc(F)ccc3n12 (centres undefined),.,/,.,.,2.2,/,.,
CCc1ccc(S(=O)(=O)/N=C2\C=C(NS(=O)(=O)c3ccccc3)C(=O)c3ccccc32)cc1,.,/,.,36,.,/,.,
COc1ccc(Cl)cc1NC(=S)NCCO,.,.,.,.,.,.,/,
COc1ccc(Br)cc1/C=N/N1C(=O)CSC1=S,.,/,.,.,.,/,/,
COc1ccc2[nH]c(C(=O)N/N=C/c3ccc(O)cc3O)cc2c1,.,/,.,.,2,/,.,
CCC(=O)N1c2ccc(S(=O)(=O)NC3CCCCC3)cc2CC1C (centres undefined),.,/,.,.,.,/,/,
CCn1nc(C)c(CN2CCC(C(=O)Nc3cccc(-c4cccc(Cl)c4)c3)CC2)c1C,8.19,/,.,.,8.75,/,.,mIAP inh confirm=.
Cc1ccc(NC(=O)C2CC(=O)n3c(nc4ccccc43)N2)cc1C (centres undefined),3.51,/,.,.,2.15,/,.,mIAP inh confirm=.
CC(C)CCNC(=O)Nc1ccc2c(c1)N(C)C(=O)CS2,.,.,.,.,.,.,/,
O=C(NCc1ccncc1)c1cn(-c2ccccc2)nc1-c1cccnc1,.,.,.,.,.,.,/,
Cc1cc(C)cc(OCC(=O)NNC(=O)c2cc(C)[nH]n2)c1,.,.,.,.,2.07,.,-94.6,
CC(=O)Nc1ccc(C(=O)NC2CCSc3ccccc32)cc1 (centres undefined),.,/,.,.,.,/,/,
O=C(Nc1cccc(-c2cccc(F)c2)c1)C1CCN(C2CCC2)CC1,3.14,/,.,.,2.16,/,.,mIAP inh confirm=.
COC(=O)/C(C#N)=C/c1c(Oc2cc(C)cc(C)c2)nc2ccccn2c1=O,.,/,.,.,2,/,.,
CC(C)[C@H]1COC(NC2=N[C@@H](C(C)C)CO2)=N1,.,/,.,.,.,/,/,
CC(C)c1ccc(NC(=O)NC2CCN(CC(=O)Nc3cccc4ccccc34)CC2)cc1,4.23,.,.,.,2.22,.,.,mIAP inh confirm=.
CCC1CCC(C(=O)NNC(=O)c2cc(-c3ccco3)[nH]n2)CC1 (centres undefined),.,.,54.8,.,2.05,.,.,mIAP inh confirm=59.7
CC(=O)NC(=S)Nc1ccc(NC(=S)NC(=O)/C=C/c2ccco2)cc1,.,/,.,.,.,/,/,
COc1ccc(/C=C/C(=O)c2ccc(C)c([N+](=O)[O-])c2)cc1O,.,.,.,.,.,.,/,
CCOc1ccc(NC(=S)NC(=O)/C=C/c2ccco2)cc1,.,/,.,.,.,/,/,
